# Laboratory results: ChEMBL document CHEMBL1122375, “Synthesis and biological evaluation of 2-fluoro-8-azaadenosine and related compounds” (J Med Chem, 1983)
# pIC50: −log10 of the molar value.
# Experiments:
# Bos taurus = species on record: Bos taurus; test: Kinetic parameter in calf intestine adenosine deaminase.; format: ADME; conditions: cattle, in vitro
# HEp-2 [1] = test: Cytotoxicity against H.Ep cells in the presence of 0.1 ug/mL pentostatin.; format: functional, cell-based; conditions: Homo sapiens
# Method in brief: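 H.Ep.-2 cell culture cytotoxicity screen with pentostatin at 0.1 µg/mL in the medium. Value is the drug concentration that inhibits cell growth to 50% of controls.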
# HEp-2 [2] = test: Cytotoxicity against H.Ep cells; format: functional, cell-based; conditions: Homo sapiens
# Method in brief: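 H.Ep.-2 human cell culture cytotoxicity screen. Value is the drug concentration that inhibits cell growth to 50% of untreated controls.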
# P388 [3] = test: Percent increase in life span of P388 leukemia cells (10e6) infected(ip) mice at dose of 6(50) mg/kg, ip: qd 1-9 schedule.; format: functional, Mus musculus
# P388 [4] = test: Percent increase in life span of P388 leukemia cells (10e6) infected(ip) mice at dose of 400 (400) mg/kg, ip: day 1 only; format: functional, Mus musculus
# P388 [5] = test: Percent increase in life span of P388 leukemia cells (10e6) infected(ip) mice at dose of 50 (200) mg/kg, ip: qd 1-5 schedule.
# P388 [6] = test: Percent increase in life span of P388 leukemia cells (10e6) infected(ip) mice at dose of 50 (400) mg/kg, ip: qd 1-5 schedule.; format: functional, Mus musculus
Structure (SMILES),Vmax (Bos taurus),pIC50 (HEp-2 [2]),other results
COc1ncnc2c1ncn2[C@@H]1O[C@H](CO)[C@@H](O)[C@@H]1O,2 µM/min/mg,,
Nc1ncnc2c1nnn2[C@@H]1O[C@H](CO)[C@@H](O)[C@H]1O,1500 µM/min/mg,6.15,pIC50 (HEp-2 [1]): > 7.70
Nc1ncnc2c1nnn2[C@@H]1O[C@H](CO)[C@@H](O)[C@@H]1O,75 µM/min/mg,,
Nc1nc(N)c2nnn([C@@H]3O[C@H](CO)[C@@H](O)[C@H]3O)c2n1,23 µM/min/mg,6.15,ILS (P388 [3]): 25%; pIC50 (HEp-2 [1]): < 4.70
Nc1nc(N)c2ncn([C@@H]3O[C@H](CO)[C@@H](O)[C@H]3O)c2n1,119 µM/min/mg,,
Nc1nc(F)nc2c1ncn2[C@@H]1O[C@H](CO)[C@@H](O)[C@H]1O,0.78 µM/min/mg,,
Nc1nc(F)nc2c1nnn2[C@H]1C[C@H](O)[C@@H](CO)O1,,4.15,
Nc1ncnc2c1nnn2[C@H]1C[C@H](O)[C@@H](CO)O1,2000 µM/min/mg,5.00,pIC50 (HEp-2 [1]): < 4.60
COc1ncnc2c1nnn2[C@@H]1O[C@H](CO)[C@@H](O)[C@H]1O,27 µM/min/mg,,
Nc1nc(O)c2nnn(C3O[C@H](CO)[C@@H](O)[C@H]3O)c2n1 (some centres undefined),,5.70,
CSc1nc(N)c2nnn(C3O[C@H](CO)[C@@H](O)[C@H]3O)c2n1 (some centres undefined),,< 3.89,
CSc1nc(N)c2nn(C3O[C@H](CO)[C@@H](O)[C@H]3O)nc2n1 (some centres undefined),,4.60,
Nc1nc(N)c2nn(C3O[C@H](CO)[C@@H](O)[C@H]3O)nc2n1 (some centres undefined),,< 4.12,ILS (P388 [4]): 0%
CS(=O)(=O)c1nc(N)c2nn(C3O[C@H](CO)[C@@H](O)[C@H]3O)nc2n1 (some centres undefined),,4.66,
CCOc1nc(N)c2nnn(C3O[C@H](CO)[C@@H](O)[C@H]3O)c2n1 (some centres undefined),,< 4.12,
Nc1nc(F)nc2c1nnn2C1O[C@H](CO)[C@@H](O)[C@H]1O (some centres undefined),5 µM/min/mg,5.70,pIC50 (HEp-2 [1]): 5.70; ILS (P388 [5]): 21%
Nc1nc(F)nc2nn(C3O[C@H](CO)[C@@H](O)[C@H]3O)nc12 (some centres undefined),,< 4.12,
CS(=O)(=O)c1nc(N)c2nnn(C3O[C@H](CO)[C@@H](O)[C@H]3O)c2n1 (some centres undefined),,4.85,ILS (P388 [6]): 38%
Nc1nc(O)nc2nn(C3O[C@H](CO)[C@@H](O)[C@H]3O)nc12 (some centres undefined),,< 4.12,
Nc1nc(O)c2[nH]nnc2n1 [8-AZAGUANINE],,5.70,
Nc1ncnc2c1ncn2[C@@H]1O[C@H](CO)[C@@H](O)[C@H]1O [ADENOSINE],435 µM/min/mg,,
Nc1ncnc2c1ncn2[C@@H]1O[C@H](CO)[C@@H](O)[C@@H]1O [VIDARABINE],94 µM/min/mg,,
